Reference: ChEMBL document CHEMBL4406881, “Design, synthesis and biological evaluation of benzoylacrylic acid shikonin ester derivatives as irreversible dual inhibitors of tubulin and EGFR” (Bioorg Med Chem, 2019)
Calls of active or inactive are those of the source. The calls are words filed in the database; no cut-off is given here.

Assays:
A549 [1] = assay: Induction of apoptosis in human A549 cells assessed as early apoptotic cells at 2 uM after 24 hrs by Annexin-V/PI staining based flow cytometry analysis (reference value: 1.15%); type: functional
A549 [2] = assay: Induction of apoptosis in human A549 cells assessed as necrotic cells after at 2 uM 24 hrs by Annexin-V/PI staining based flow cytometry analysis (reference value: 1.81%); type: functional
How it was run: (§1)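 A549 cells seeded overnight at 37 °C, 5% CO2, then exposed to 0, 2, 4, 8 or 12 µM for 24 h (dose series) or 8 µM for 0, 12, 24, 36 h (time series). Harvested, PBS-washed, stained with Annexin V-FITC and PI in binding buffer 15 min at room temperature in the dark, analysed by flow cytometry; three independent experiments.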

A549 [3] = assay: Induction of apoptosis in human A549 cells assessed as late apoptotic cells at 8 uM after 24 hrs by Annexin-V/PI staining based flow cytometry analysis (reference value: 5.69%); type: functional; how it was run: as §1
A549 [4] = assay: Induction of apoptosis in human A549 cells assessed as necrotic cells after at 8 uM 24 hrs by Annexin-V/PI staining based flow cytometry analysis (reference value: 1.81%); type: functional; how it was run: as §1
A549 [5] = assay: Induction of apoptosis in human A549 cells assessed as early apoptotic cells at 12 uM after 24 hrs by Annexin-V/PI staining based flow cytometry analysis (reference value: 1.15%); type: functional
A549 [6] = assay: Induction of apoptosis in human A549 cells assessed as necrotic cells after at 8 uM 12 hrs by Annexin-V/PI staining based flow cytometry analysis (reference value: 2.98%); type: functional; how it was run: as §1
A549 [7] = assay: Induction of apoptosis in human A549 cells assessed as necrotic cells after at 8 uM 24 hrs by Annexin-V/PI staining based flow cytometry analysis (reference value: 2.98%); type: functional; how it was run: as §1
A549 [8] = assay: Induction of apoptosis in human A549 cells assessed as viable cells at 8 uM after 36 hrs by Annexin-V/PI staining based flow cytometry analysis (reference value: 88.4%); type: functional; settings: A549, 36 h, read-out: Activity; how it was run: as §1
A549 [9] = assay: Induction of apoptosis in human A549 cells incubated for 24 hrs by Annexin-V/PI staining based flow cytometry analysis; type: functional, cell-based; how it was run: as §1
A549 [10] = assay: Induction of apoptosis in human A549 cells assessed as PARP cleavage expression at 2 to 8 uM after 24 hrs by Western blot analysis; type: functional, cell-based
How it was run: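 Western blot of A549 cells treated for 24 h. Lysates in RIPA buffer were run on SDS-PAGE and transferred to PVDF. Primary antibody at 1:1000 overnight at 4 °C, secondary antibody at 1:3000-1:5000 for 1 h, ECL detection. Densitometry was normalised to GAPDH; mean ± S.E.M. from three independent experiments.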

A549 [11] = assay: Induction of apoptosis in human A549 cells assessed as low mitochondrial membrane potential at 8 uM after 12 hrs by JC-1 staining-based flow cytometric analysis (reference value: 6.3%); type: functional
A549 [12] = assay: Induction of apoptosis in human A549 cells assessed as increase in late apoptotic cells at 4 to 12 uM after 12 hrs by PI-staining based flow cytometric analysis; type: functional, cell-based
How it was run: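 JC-1 staining of A549 cells treated for 12 h. CCCP-treated wells, 20 min at 37 °C, served as positive control. Collected cells were incubated with JC-1 solution at 37 °C for 30 min, washed, and analysed by flow cytometry for the fraction with high ΔΨm and for PI-positive cells. Results are mean ± S.E.M. of three replicates.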

[13] = target: T1, Epidermal growth factor receptor (Homo sapiens, UniProt P00533); assay: Potency index, ratio of shi-konin IC50 to compound IC50 for inhibition of C-terminal His-tagged N-terminal GST-tagged human EGFR (668 to 1210 residues) expressed in baculovirus infected Sf9 cells after 30 mins in presence of gamma-[32p-ATP] binding assay
A549 [14] = assay: Cell cycle arrest in human A549 cells assessed as accumulation at G1 phase at 2 uM after 24 hrs by RNAse A/ PI staining based flow cytometric analysis (reference value: 73.30%); type: functional
How it was run: (§2)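 A549 cells at 5.0×10^4 per well were grown 12 h at 37 °C. Treatment was 0, 2, 4 or 8 µM for 24 h, or 8 µM for 0, 12, 24 or 36 h. Cells were fixed in 70% ethanol at −20 °C for at least 12 h, then stained in PBS with 0.1 mg/mL RNase A and 5 µg/mL PI. At least 10,000 events per sample were collected by flow cytometry to give G0/G1, S and G2/M percentages.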

A549 [15] = assay: Cell cycle arrest in human A549 cells assessed as accumulation at S phase at 2 uM after 24 hrs by RNAse A/ PI staining based flow cytometric analysis (reference value: 17.23%); type: functional; how it was run: as §2
A549 [16] = assay: Cell cycle arrest in human A549 cells assessed as accumulation at S phase at 4 uM after 24 hrs by RNAse A/ PI staining based flow cytometric analysis (reference value: 17.23%); type: functional; how it was run: as §2
A549 [17] = assay: Cell cycle arrest in human A549 cells assessed as accumulation at S phase at 8 uM after 24 hrs by RNAse A/ PI staining based flow cytometric analysis (reference value: 19.66%); type: functional; how it was run: as §2
A549 [18] = assay: Induction of G2/M cell cycle arrest in human A549 cells assessed as increase in CDK1 expression at 2 to 8 uM by immunoblot analysis; type: functional, cell-based
How it was run: (§3)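 A549 lysates in RIPA buffer with protease inhibitors were run on SDS-PAGE and blotted to PVDF. Membranes were probed overnight at 4 °C with primary antibody at 1:1000, then secondary antibody at 1:3000-1:5000 for 1 h, and detected by ECL. Band intensity was normalised to GAPDH. Results are mean ± S.E.M. from three independent experiments.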

A549 [19] = assay: Cell cycle arrest in human A549 cells assessed as downregulation of cyclin A expression at 2 to 8 uM by immunoblot analysis; type: functional, cell-based; how it was run: as §3
[20] = target: T1, Epidermal growth factor receptor; assay: Inhibition of EGFR signalling in human A549 cells assessed as reduction in ERK phosphorylation after 24 hrs by Western blot analysis; type: cell-based
How it was run: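 A549 cells in 6-well plates were lysed in RIPA buffer with protease inhibitors on ice for 30 min and cleared at 4 °C. Protein was quantified by BCA, run on SDS-PAGE and transferred to PVDF. Membranes were blocked with milk, probed with primary antibody (1:1000) overnight at 4 °C, then secondary antibody (1:3000-1:5000) 1 h at RT. Detection by ECL; band densitometry normalised to GAPDH (β-actin also used). Three independent experiments.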

[21] = Toxicity in ip dosed Balb/c mouse xenografted with human A549 cells assessed as effect on body weight at 2 to 4 mg/kg, ip administered once every two days for 32 days and measured for every 2 days; type: organism-based; settings: in vivo
How it was run: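 Female BALB/c nude mice (5-6 weeks) received 6×10^6 A549 cells s.c. in the flank. After two weeks (tumours ~90 mm³) they were split into 5 groups (n = 8). Dosing was 2 or 4 mg/kg, dissolved in DMSO, i.p. once every two days for 16 doses; DMSO vehicle served as control. Body weight and tumour volume (L×S²/2) were recorded every two days; mice were killed at day 32.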

A549 [22] = assay: Cell cycle arrest in human A549 cells assessed as accumulation at S phase at 8 uM after 36 hrs by RNAse A/ PI staining based flow cytometric analysis (reference value: 19.66%); type: functional; how it was run: as §2

T1 sequence (P00533 whole entry, the tested form may be a part): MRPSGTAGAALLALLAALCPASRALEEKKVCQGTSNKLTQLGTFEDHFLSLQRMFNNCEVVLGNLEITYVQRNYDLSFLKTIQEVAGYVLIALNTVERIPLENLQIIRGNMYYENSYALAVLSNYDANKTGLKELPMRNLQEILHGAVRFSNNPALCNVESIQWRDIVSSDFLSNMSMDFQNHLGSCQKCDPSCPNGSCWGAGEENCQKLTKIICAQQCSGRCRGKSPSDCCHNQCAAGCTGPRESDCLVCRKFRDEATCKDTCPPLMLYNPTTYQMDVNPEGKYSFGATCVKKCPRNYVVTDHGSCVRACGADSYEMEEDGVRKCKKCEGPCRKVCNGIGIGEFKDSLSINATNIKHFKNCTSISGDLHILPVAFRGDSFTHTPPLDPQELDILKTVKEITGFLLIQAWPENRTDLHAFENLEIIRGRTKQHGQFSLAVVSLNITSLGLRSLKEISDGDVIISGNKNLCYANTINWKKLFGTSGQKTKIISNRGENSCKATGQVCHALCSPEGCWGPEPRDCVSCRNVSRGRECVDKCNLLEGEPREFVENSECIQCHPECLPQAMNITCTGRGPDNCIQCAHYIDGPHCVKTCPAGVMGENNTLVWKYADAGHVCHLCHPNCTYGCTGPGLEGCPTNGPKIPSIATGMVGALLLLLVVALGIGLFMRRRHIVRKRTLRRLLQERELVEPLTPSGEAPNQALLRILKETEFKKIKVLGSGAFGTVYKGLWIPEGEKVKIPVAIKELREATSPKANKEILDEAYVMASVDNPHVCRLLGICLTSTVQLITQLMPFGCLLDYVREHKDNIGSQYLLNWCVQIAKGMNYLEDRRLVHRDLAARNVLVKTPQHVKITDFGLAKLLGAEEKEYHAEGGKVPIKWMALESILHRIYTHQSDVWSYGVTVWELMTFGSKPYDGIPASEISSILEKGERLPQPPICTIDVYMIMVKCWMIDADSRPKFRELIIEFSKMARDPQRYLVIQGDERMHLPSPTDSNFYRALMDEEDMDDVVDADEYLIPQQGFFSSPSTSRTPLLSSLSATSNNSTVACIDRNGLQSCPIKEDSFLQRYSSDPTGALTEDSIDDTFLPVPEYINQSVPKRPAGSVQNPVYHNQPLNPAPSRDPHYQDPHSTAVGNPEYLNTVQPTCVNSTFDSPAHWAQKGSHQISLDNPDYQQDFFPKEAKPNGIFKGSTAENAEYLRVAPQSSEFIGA

CC(C)=CC[C@@H](OC(=O)/C=C\C(=O)c1ccc(F)cc1)C1=CC(=O)c2c(O)ccc(O)c2C1=O
Activity (A549 [1]): 4.62%
Activity (A549 [2]): 2.2%
Activity (A549 [3]): 30.5%
Activity (A549 [4]): 3.29%
Activity (A549 [5]): 42.6%
Activity (A549 [6]): 2.04%
Activity (A549 [7]): 3.72%
viability at 8 µM (A549 [8]): 12.2%
Activity (A549 [9]): Dose-dependent effect
Activity (A549 [10]): Active
Activity (A549 [11]): 39.3%
Activity (A549 [12]): inactive
Ratio IC50 [13]: 6
Activity (A549 [14]): 61.67%
Activity (A549 [15]): 22.93%
Activity (A549 [16]): 19.8%
Activity (A549 [17]): 23.66%
Activity (A549 [18]): Active
Activity (A549 [19]): Active
inhibition [20]: Dose-dependent effect
Activity [21]: Non-Toxic
Activity (A549 [22]): 22.57%
